PPC-1+TRAIL kill: kills PPC-1 cancer cells in the presence of TRAIL; AID 1443; actives 0.41% (n = 220,000); cell killing (% activity), % at 4 µM or 5 µM; PPC-1 cells + TRAIL, ATPLite viability luminescence;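 active = cell killing above 50% in the first pass at 4 µM, then a duplicate retest at 5 µM averaging 50% or more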;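 note: plate controls were cells with TRAIL plus DMSO for no effect and medium-only wells lacking cells for full effect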
FLuc stim CS: affects firefly luciferase, flagging false hits in luciferase stimulation screens. ATPlite luciferase biochemical, luminescence, 10 min; 0 = ATP-free wells, 1 = DMSO control. activation factor at 10 µM. 200,000 tested, under 10 active;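 active = luciferase activation factor, scaled between plate controls, of at least 2 with compound at 10 µM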
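System: luciferase plus luciferin reagent, cell-free; medium: PBS as buffer for the ATP substrate; dosing: test compounds dosed from 2 mM stocks in 100% DMSO; timing: 10 min post-reagent at room temperature; measured by: luminescence measurement of luciferase light output; evaluation: luciferase activation, seen as luminescence increase over controls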
FLuc inh counter: counter-screen for luciferase assay inhibitors: firefly luciferase inhibition; P08659; ATPLite firefly luciferase biochemical luminescence, 10 min; inhibition, % at 10 µM; actives 1.5% (n = 200,000);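 active = inhibition above about 50% when tested at 10 µM, limit read from the data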
C8 TRAIL sens: sensitizes caspase-8 expressing cells to TRAIL | actives 1% (n = 360,000) | NB7+C8 cells + TRAIL, ATPlite viability luminescence | inhibition (viability loss, TRAIL sensitization), % at 10 µM | AID 624354;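 active = compounds causing at least 50% loss of cell viability in the single-dose screen, relative to plate controls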
PPC-1 tox: PPC-1 cell cytotoxicity | shares compounds with PPC-1+TRAIL kill | actives 50% (n = 1,200) | cytotoxicity, % at 5 µM | PPC-1 viability, ATPlite luminescence, overnight;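 active = reconfirmed compounds whose average cytotoxicity reaches 50% or more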;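 note: 0% = DMSO-treated cells and 100% = wells holding medium but no cells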
Numbers without * were called inactive; . = no result shown. In the library only some 1.5% were active in any assay of this set; here they are far more common.

SMILES	PPC-1+TRAIL kill	FLuc stim CS	FLuc inh counter	C8 TRAIL sens	PPC-1 tox
CCCCN1C=CC(=C2C(=O)c3ccccc3C2=O)C=C1	96*	0	98*	95*	96*
COc1ccc2c(C)nc(Nc3nc(-c4ccccc4)cc(=O)[nH]3)nc2c1	42	.	.	41	44
Cc1ccc(C(=O)Nc2ccc3c(c2)OCCO3)o1	62*	0.2	84*	54*	59*
COc1cccc(-c2cc(C(F)(F)F)n3nc(N)nc3n2)c1	13	1.1	-8	4	.
O=C(Nc1ccccc1C(=O)O)c1ccc(Cl)c(S(=O)(=O)N2CCOCC2)c1	33	0.4	60*	26	.
Cc1cc(-c2cn3ccccc3n2)c(C)n1-c1ccccc1	4	0.1	94*	64*	.
Cc1cc(Cl)n2nc(C)c(-c3ccc(Cl)cc3)c2n1	54*	1	-4	41	34
Nc1nc(Nc2ccc(Cl)cc2)nc2ccccc12	79*	0.1	93*	76*	80*
N#CC1(NC(=O)CN2C(=O)c3ccccc3C2=O)CCCCC1	.	.	.	0	.
Cc1cc(C(=O)COC(=O)c2ccccc2Br)c(C)n1CC1CCCO1 (centres undefined)	80*	.	.	77*	76*
Cc1ccnc(NC(=O)c2ccc3c(c2)OCO3)c1	75*	0.1	92*	77*	74*
O=C(CSc1nnc(NC(=O)c2ccccc2Cl)s1)NC1CC1	.	.	.	19	.
CCOC(=O)c1cnc2c(cnn2C)c1Cl	4	1	-2	21	.
CSCCC1NC2(C(=O)Nc3c2ccc(Cl)c3C)[C@@H]2C(=O)N(C3CCCC3)C(=O)[C@H]12 (some centres undefined)	31	1	-1	-2	.
O=C(Nc1nnc(SCC(=O)N2CCOCC2)s1)c1ccccc1Cl	58*	0.2	85*	69*	56*
Cc1ccc2nc(-c3ccccn3)oc2c1	65*	0.2	84*	67*	65*
Cc1cc(C)c2c(N)c(C(=O)Nc3ncc(C)s3)sc2n1	96*	0	98*	94*	96*
c1ccc(-c2nc3ccccc3o2)nc1	3	0.7	31	5	.
N/C(=N\OC(=O)c1ccc(=O)n(Cc2ccccc2)c1)c1ccccn1	5	1	-5	-8	.
O=C(COc1ccc(Cl)cc1Cl)N/N=C/c1cccnc1	.	.	.	-15	.
CCC(CO)NC1=CC(=O)CCC1 (centres undefined)	-14	1.1	-7	1	.
CCCCCC(O)CCCC(=O)O (centres undefined)	.	.	.	-1	.
COC(=O)[C@@]1(Cc2ccc(OC)cc2)[C@H]2c3cc(C(=O)N4CCCC4)n(Cc4ccc(C)c(F)c4F)c3C[C@H]2CN1C(=O)c1ccccc1	.	.	.	-3	.
C#CCOCCOCCOCCNc1nc(N2CCN(C(=O)CCCCCCCCCCNC(=O)[C@H]([C@@H](C)CC)n3cc(CCCCN=C(N)N)nn3)CC2)nc(N2CCN(C(=O)CCCCCCCCCCNC(=O)[C@H](CO)n3cc(CCCCCN)nn3)CC2)n1	.	.	.	40	.
CC(=O)N1CCN(c2ccccc2NC(=O)COc2ccccc2C)CC1	-1	1.1	-8	-9	.
SMILES	PPC-1+TRAIL kill	FLuc stim CS	FLuc inh counter	C8 TRAIL sens	PPC-1 tox
O=C(Nc1ccc2c(c1)OCCO2)c1ccc2ccccc2n1	43	0.4	62*	33	42
CCCCc1ccc(NC(=O)Nc2c(C)n(C)n(-c3ccccc3)c2=O)cc1	.	.	.	0	.
COc1ccc(Cl)cc1-c1nc(-c2ccc(NC(=O)c3ccncc3)cc2)no1	.	.	.	18	.
COc1cccc(/C=N/Nc2nccnc2Cl)c1O	45	0.2	84*	72*	50
Cc1ccc(NC(=O)CSC(C)C(=O)NCCc2ccccn2)cc1 (centres undefined)	11	1.1	-5	0	.
Cc1nnc(NC2=NCCC2)s1	16	1.1	-6	15	8
O=C1C(=NO)CCCc2ccccc21	.	.	.	-8	.
O=C(Nc1ccc(-c2cn3ccsc3n2)cc1)C1CC1	61*	0.1	87*	69*	64*
COc1ccccc1NC(=S)N/N=C/c1ccc(O)cc1	32	1	5	46	.
CCC(=O)Nc1cccc(-c2cnc3ccccc3n2)c1	2	0.9	10	-7	.
CS(=O)(=O)c1cccc(C(=O)OCC(=O)c2ccc3c(c2)OCCO3)c1	.	.	.	4	.
Cc1ccc(OCc2nnc(SCC(=O)NCc3ccccc3)n2C)cc1	11	1.1	-5	1	11
O=C(N/N=C/c1ccccc1F)c1cc2c(ccc3ccccc32)o1	.	.	.	3	.
O=C(CN(c1cccc([N+](=O)[O-])c1)S(=O)(=O)c1ccccc1)NCc1cccnc1	.	.	.	-20	.
O=c1[nH]c(N/N=C/c2cc3c(cc2[N+](=O)[O-])OCO3)nc2ccccc12	5	.	.	-15	.
CCN1/C(=C/c2ccc3cc(C)cc(C)c3[n+]2CC)Sc2cc(C)ccc21	22	1	2	32	34
COc1cccc(CNC(=O)c2cccc(NC(=O)C3=C(C)OCCS3)c2)c1	.	.	.	5	.
N=c1cc(C2(O)CCCCC2)n2c(nc3ccccc32)s1	75*	0.1	94*	84*	78*
c1ccc(CNc2nc(-c3ccccc3)nc3ccccc23)cc1	.	.	.	-2	.
CC1CCc2nc(NC(=O)Cc3cccs3)sc2C1 (centres undefined)	-12	0.8	17	26	.

Source: PubChem BioAssay
